ChEMBL document CHEMBL1926577, “Novel 1,3,4-heterodiazole analogues: synthesis and in-vitro antitumor activity” (2012)

Key:
Format in all cases: functional
CCRF-CEM = test: Growth inhibition of human CCRF-CEM cells at 10 uM after 48 hrs by coulter counter method; settings: read-out: GI
Summary of the method: (§1)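 NCI 60-cell-line panel, single dose. Compound dissolved first in DMSO, then diluted in phosphate-buffered saline so that every final dilution held under 1% DMSO. Duplicate wells received cells at 6 × 10⁴ cells/ml. Controls held PBS/DMSO at the same dilution. Plates were incubated 48 h at 37 °C under 5% CO₂. Cells were then diluted 10-fold in saline and counted on a Coulter counter, with counts corrected for the dilution. Results are given as percent growth inhibition.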

HL-60(TB) = test: Growth inhibition of human HL-60(TB) cells at 10 uM after 48 hrs by coulter counter method; settings: HL-60, 48 h, read-out: GI
Summary of the method: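 Single-dose screen on the NCI 60-line panel (leukemia subpanel). Compound is dissolved in DMSO and diluted in PBS, with final DMSO below 1%. Duplicate wells hold 6 × 10⁴ cells/ml at 37 °C, 5% CO₂, for 48 h. Cells are counted by Coulter counter after 10-fold saline dilution. Read-out is percent growth versus PBS/DMSO controls, expressed as % growth inhibition.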

K562 = test: Growth inhibition of human K562 cells at 10 uM after 48 hrs by coulter counter method; settings: K562, 48 h, read-out: GI; summary of the method: as §1
MOLT-4 = test: Growth inhibition of human MOLT4 cells at 10 uM after 48 hrs by coulter counter method; settings: MOLT-4, 48 h, read-out: GI; summary of the method: as §1
RPMI-8226 = test: Growth inhibition of human RPMI8226 cells at 10 uM after 48 hrs by coulter counter method; settings: RPMI-8226, 48 h, read-out: GI; summary of the method: as §1
SR = test: Growth inhibition of human SR cells at 10 uM after 48 hrs by coulter counter method; settings: read-out: GI; summary of the method: as §1
A549 = test: Growth inhibition of human A549 cells at 10 uM after 48 hrs by coulter counter method; settings: A549, 48 h, read-out: GI; summary of the method: as §1
EKVX = test: Growth inhibition of human EKVX cells at 10 uM after 48 hrs by coulter counter method; settings: read-out: GI; summary of the method: as §1
NCI-H226 = test: Growth inhibition of human NCI-H226 cells at 10 uM after 48 hrs by coulter counter method; settings: NCI-H226, 48 h, read-out: GI; summary of the method: as §1
NCI-H23 = test: Growth inhibition of human NCI-H23 cells at 10 uM after 48 hrs by coulter counter method; settings: NCI-H23, 48 h, read-out: GI; summary of the method: as §1
NCI-H322M = test: Growth inhibition of human NCI-H322M cells at 10 uM after 48 hrs by coulter counter method; settings: read-out: GI; summary of the method: as §1
NCI-H522 = test: Growth inhibition of human NCI-H522 cells at 10 uM after 48 hrs by coulter counter method; settings: NCI-H522, 48 h, read-out: GI; summary of the method: as §1
HCT-116 = test: Growth inhibition of human HCT116 cells at 10 uM after 48 hrs by coulter counter method; settings: HCT-116, 48 h, read-out: GI; summary of the method: as §1
HCT-15 = test: Growth inhibition of human HCT15 cells at 10 uM after 48 hrs by coulter counter method; settings: HCT-15, 48 h, read-out: GI; summary of the method: as §1
HT-29 = test: Growth inhibition of human HT-29 cells at 10 uM after 48 hrs by coulter counter method; settings: HT-29, 48 h, read-out: GI; summary of the method: as §1
KM12 = test: Growth inhibition of human KM12 cells at 10 uM after 48 hrs by coulter counter method; settings: KM12, 48 h, read-out: GI; summary of the method: as §1
SF-268 = test: Growth inhibition of human SF268 cells at 10 uM after 48 hrs by coulter counter method; settings: SF-268, 48 h, read-out: GI; summary of the method: as §1
SF-295 = test: Growth inhibition of human SF295 cells at 10 uM after 48 hrs by coulter counter method; settings: SF-295, 48 h, read-out: GI; summary of the method: as §1
SNB-19 = test: Growth inhibition of human SNB19 cells at 10 uM after 48 hrs by coulter counter method; settings: SNB-19, 48 h, read-out: GI; summary of the method: as §1
SNB-75 = test: Growth inhibition of human SNB75 cells at 10 uM after 48 hrs by coulter counter method; settings: SNB-75, 48 h, read-out: GI; summary of the method: as §1
U-251 = test: Growth inhibition of human U251 cells at 10 uM after 48 hrs by coulter counter method; settings: U-251, 48 h, read-out: GI; summary of the method: as §1
LOX IMVI = test: Growth inhibition of human LOXIMVI cells at 10 uM after 48 hrs by coulter counter method; settings: read-out: GI; summary of the method: as §1
Malme-3M = test: Growth inhibition of human MALME-3M cells at 10 uM after 48 hrs by coulter counter method; settings: read-out: GI; summary of the method: as §1
M14 = test: Growth inhibition of human M14 cells at 10 uM after 48 hrs by coulter counter method; settings: M14, 48 h, read-out: GI; summary of the method: as §1
MDA-MB-435 = test: Growth inhibition of human MDA-MB-435 cells at 10 uM after 48 hrs by coulter counter method; settings: MDA-MB-435, 48 h, read-out: GI; summary of the method: as §1
SK-MEL-2 = test: Growth inhibition of human SK-MEL-2 cells at 10 uM after 48 hrs by coulter counter method; settings: SK-MEL-2, 48 h, read-out: GI; summary of the method: as §1
SK-MEL-28 = test: Growth inhibition of human SK-MEL-28 cells at 10 uM after 48 hrs by coulter counter method; settings: SK-MEL-28, 48 h, read-out: GI; summary of the method: as §1
SK-MEL-5 = test: Growth inhibition of human SK-MEL-5 cells at 10 uM after 48 hrs by coulter counter method; settings: SK-MEL-5, 48 h, read-out: GI; summary of the method: as §1
UACC-257 = test: Growth inhibition of human UACC257 cells at 10 uM after 48 hrs by coulter counter method; settings: UACC-257, 48 h, read-out: GI; summary of the method: as §1
UACC-62 = test: Growth inhibition of human UACC62 cells at 10 uM after 48 hrs by coulter counter method; settings: UACC-62, 48 h, read-out: GI; summary of the method: as §1
IGROV-1 = test: Growth inhibition of human IGROV1 cells at 10 uM after 48 hrs by coulter counter method; settings: IGROV-1, 48 h, read-out: GI; summary of the method: as §1
OVCAR-8 = test: Growth inhibition of human OVCAR8 cells at 10 uM after 48 hrs by coulter counter method; settings: OVCAR-8, 48 h, read-out: GI; summary of the method: as §1
NCI/ADR-RES = test: Growth inhibition of human NCI/ADR-RES cells at 10 uM after 48 hrs by coulter counter method; settings: read-out: GI; summary of the method: as §1
786-0 = test: Growth inhibition of human 786-0 cells at 10 uM after 48 hrs by coulter counter method; settings: 786-0, 48 h, read-out: GI; summary of the method: as §1
A498 = test: Growth inhibition of human A498 cells at 10 uM after 48 hrs by coulter counter method; settings: A498, 48 h, read-out: GI; summary of the method: as §1
ACHN = test: Growth inhibition of human ACHN cells at 10 uM after 48 hrs by coulter counter method; settings: read-out: GI; summary of the method: as §1
CAKI-1 = test: Growth inhibition of human Caki1 cells at 10 uM after 48 hrs by coulter counter method; settings: CAKI-1, 48 h, read-out: GI; summary of the method: as §1
SN12C = test: Growth inhibition of human SN12C cells at 10 uM after 48 hrs by coulter counter method; settings: read-out: GI; summary of the method: as §1
TK-10 = test: Growth inhibition of human TK10 cells at 10 uM after 48 hrs by coulter counter method; settings: TK-10, 48 h, read-out: GI; summary of the method: as §1
UO-31 = test: Growth inhibition of human UO31 cells at 10 uM after 48 hrs by coulter counter method; settings: UO-31, 48 h, read-out: GI; summary of the method: as §1
PC-3 = test: Growth inhibition of human PC3 cells at 10 uM after 48 hrs by coulter counter method; settings: PC-3, 48 h, read-out: GI; summary of the method: as §1
MCF7 = test: Growth inhibition of human MCF7 cells at 10 uM after 48 hrs by coulter counter method; settings: MCF7, 48 h, read-out: GI; summary of the method: as §1
BT-549 = test: Growth inhibition of human BT549 cells at 10 uM after 48 hrs by coulter counter method; settings: BT-549, 48 h, read-out: GI; summary of the method: as §1
T47D = test: Growth inhibition of human T47D cells at 10 uM after 48 hrs by coulter counter method; settings: read-out: GI; summary of the method: as §1
MDA-MB-468 = test: Growth inhibition of human MDA-MB-468 cells at 10 uM after 48 hrs by coulter counter method; settings: MDA-MB-468, 48 h, read-out: GI; summary of the method: as §1

O=C1N=C2SC(c3ccc(Cl)cc3)=NN2C1=O
inhibition of growth at 10 µM (CCRF-CEM): < 10%
inhibition of growth at 10 µM (HL-60(TB)): 15.2%
inhibition of growth at 10 µM (K562): 12.7%
inhibition of growth at 10 µM (MOLT-4): 10.6%
inhibition of growth at 10 µM (RPMI-8226): < 10%
inhibition of growth at 10 µM (SR): 11.1%
inhibition of growth at 10 µM (A549): < 10%
inhibition of growth at 10 µM (EKVX): < 10%
inhibition of growth at 10 µM (NCI-H226): < 10%
inhibition of growth at 10 µM (NCI-H23): < 10%
inhibition of growth at 10 µM (NCI-H322M): < 10%
inhibition of growth at 10 µM (NCI-H522): 19.7%
inhibition of growth at 10 µM (HCT-116): < 10%
inhibition of growth at 10 µM (HCT-15): < 10%
inhibition of growth at 10 µM (HT-29): < 10%
inhibition of growth at 10 µM (KM12): < 10%
inhibition of growth at 10 µM (SF-268): < 10%
inhibition of growth at 10 µM (SF-295): < 10%
inhibition of growth at 10 µM (SNB-19): < 10%
inhibition of growth at 10 µM (SNB-75): < 10%
inhibition of growth at 10 µM (U-251): < 10%
inhibition of growth at 10 µM (LOX IMVI): < 10%
inhibition of growth at 10 µM (Malme-3M): < 10%
inhibition of growth at 10 µM (M14): < 10%
inhibition of growth at 10 µM (MDA-MB-435): < 10%
inhibition of growth at 10 µM (SK-MEL-2): < 10%
inhibition of growth at 10 µM (SK-MEL-28): < 10%
inhibition of growth at 10 µM (SK-MEL-5): < 10%
inhibition of growth at 10 µM (UACC-257): < 10%
inhibition of growth at 10 µM (UACC-62): < 10%
inhibition of growth at 10 µM (IGROV-1): < 10%
inhibition of growth at 10 µM (OVCAR-8): < 10%
inhibition of growth at 10 µM (NCI/ADR-RES): < 10%
inhibition of growth at 10 µM (786-0): < 10%
inhibition of growth at 10 µM (A498): < 10%
inhibition of growth at 10 µM (ACHN): < 10%
inhibition of growth at 10 µM (CAKI-1): < 10%
inhibition of growth at 10 µM (SN12C): < 10%
inhibition of growth at 10 µM (TK-10): < 10%
inhibition of growth at 10 µM (UO-31): < 10%
inhibition of growth at 10 µM (PC-3): < 10%
inhibition of growth at 10 µM (MCF7): 12.1%
inhibition of growth at 10 µM (BT-549): 12.2%
inhibition of growth at 10 µM (T47D): < 10%
inhibition of growth at 10 µM (MDA-MB-468): < 10%
